Where two headings read alike, the source gives them in different places. Marks after values point to notes of the source that are not given here.
Tests used:
[1] = system: Japanese patients with type 2 diabetes mellitus; test: Plasma glucose; type: in vivo, human; conditions: for FPG change from baseline / FPG postdose: single 5-mg oral dose, mean ± SD; for changes in plasma glucose AUC0-4 from baseline: single 5-mg dose
Method in brief: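 Hospitalized patients received a single oral dose before breakfast on day 3. Plasma glucose was sampled predose and at 0.5, 1, 2, 4, 6, 8, 12 and 24 h and measured by autoanalyzer. AUC was calculated by the linear trapezoidal rule, with change from the day before dosing estimated per patient. Change in AUC0-4 was analyzed by 1-sample t test.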

[2] = type: in vivo, human
Method in brief: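 Samples were assayed by validated HPLC-MS/MS (solid-phase extraction, deuterated internal standard, negative-ion MRM; LLOQ 0.05 ng/mL). Parameters came from noncompartmental analysis. Group effects were assessed by ANOVA as geometric mean ratios to the normal-function group with 90% CIs.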

[3] = system: Japanese patients with type 2 diabetes mellitus; test: Safety: adverse events after a single 5-mg dose; type: in vivo, human
Method in brief: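 Adverse events were recorded by type and incidence from monitoring of clinical laboratory tests, body weight, vital signs and electrocardiograms. Monitoring covered a 6-day hospital stay with a single oral dose on day 3, plus a follow-up visit 3–5 days after discharge.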

[4] = system: Japanese patients with type 2 diabetes mellitus; test: 24-hour urinary glucose excretion; type: in vivo, human; conditions: single 5-mg oral dose, mean ± SD
Method in brief: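 Patients were hospitalized for 6 days and 5 nights on a stable diet, with no other antidiabetic drugs. A single oral dose of the test compound was given before breakfast on day 3. Glucose was measured by autoanalyzer in 24-h pooled urine collected before and after dosing.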

[5] = Urinary excretion of luseogliflozin and metabolites up to 72 hours; type: in vivo, human; conditions: single 5-mg dose of luseogliflozin
Method in brief: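 24-h urine was collected before dosing and over 0–24, 24–48 and 48–72 h after a single oral dose. Parent compound and metabolites were quantified by validated LC-MS/MS after solid-phase extraction with deuterated internal standards (parent LLOQ 0.1 ng/mL). Excretion rates were estimated from the urine concentrations.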

[6] = system: SGLT2; conditions: cited from earlier work

CCOc1ccc(Cc2cc([C@@H]3S[C@H](CO)[C@@H](O)[C@H](O)[C@H]3O)c(OC)cc2C)cc1 [luseogliflozin, (1S)‐1,5‐anhydro‐1‐[5‐(4‐ethoxybenzyl)‐2‐methoxy‐4‐methylphenyl]‐1‐thio‐D‐glucitol]
FPG change from baseline ([1]; G1, eGFR ≥90, n = 11): -27.4 ± 23.5 mg/dL
FPG postdose ([1]; G1, eGFR ≥90, n = 11): 139.7 ± 25.2 mg/dL
changes in plasma glucose AUC0-4 from baseline ([1]; G1, P < .05): −135 mg⋅h/dL
FPG change from baseline ([1]; G2, eGFR 60–89, n = 17): -15.1 ± 13.6 mg/dL
FPG postdose ([1]; G2, eGFR 60–89, n = 17): 136.4 ± 37.0 mg/dL
changes in plasma glucose AUC0-4 from baseline ([1]; G2, P < .05): −104 mg⋅h/dL
FPG change from baseline ([1]; G3a, eGFR 45–59, n = 9): −11.3 ± 13.5 ^b mg/dL
FPG postdose ([1]; G3a, eGFR 45–59, n = 9): 140.1 ± 26.6 ^b mg/dL
changes in plasma glucose AUC0-4 from baseline ([1]; G3a, P < .05): −108 mg⋅h/dL
FPG change from baseline ([1]; G3b, eGFR 30–44, n = 12): −4.8 ± 11.8 ^c mg/dL
FPG postdose ([1]; G3b, eGFR 30–44, n = 12): 135.7 ± 24.3 ^c mg/dL
changes in plasma glucose AUC0-4 from baseline ([1]; G3b): −30.2 mg⋅h/dL
FPG change from baseline ([1]; G4, eGFR <30, n = 6): 2.2 ± 7.9 mg/dL
FPG postdose ([1]; G4, eGFR <30, n = 6): 125.8 ± 21.1 mg/dL
changes in plasma glucose AUC0-4 from baseline ([1]; G4): −32.6 mg⋅h/dL
difference in plasma glucose AUC0-4 from G1 (90%CI) ([1]; between G1 and G2): 32.3 (−22.8–87.5)
difference in plasma glucose AUC0-4 from G1 (90%CI) ([1]; between G1 and G3a): 26.7 (−38.6 to 91.9)
difference in plasma glucose AUC0-4 from G1 (90%CI) ([1]; between G1 and G3b): 92.2 (21.9–163)
difference in plasma glucose AUC0-4 from G1 (90%CI) ([1]; between G1 and G4): 72.6 (−1.29 to 146)
ratio of the geometric mean (90%CI) of Cmax to the Cmax of G1 ([2]; G2 versus G1): 0.922 (0.756–1.13)
ratio of the geometric mean of AUCinf (90%CI) to that of G1 ([2]; G2 versus G1): 1.05 (0.900–1.21)
ratio of the geometric mean (90%CI) of Cmax to the Cmax of G1 ([2]; G3a versus G1): 0.939 (0.720–1.22)
ratio of the geometric mean of AUCinf (90%CI) to that of G1 ([2]; G3a versus G1): 1.05 (0.842–1.32)
ratio of the geometric mean (90%CI) of Cmax to the Cmax of G1 ([2]; G3b versus G1): 0.781 (0.607–1.01)
ratio of the geometric mean of AUCinf (90%CI) to that of G1 ([2]; G3b versus G1): 1.04 (0.879–1.23)
plasma concentration 72 hours after administration as fraction of the Cmax ([2]; G4, single 5-mg dose of luseogliflozin): approximately one‐fiftieth
ratio of the geometric mean (90%CI) of Cmax to the Cmax of G1 ([2]; G4 versus G1): 0.724 (0.525–0.999)
ratio of the geometric mean of AUCinf (90%CI) to that of G1 ([2]; G4 versus G1): 1.21 (0.947–1.53)
concentration at 72 h ([2]; human, plasma, oral, 5 mg): 1.28 to 3.15 ng/mL
AEs judged as moderate: increased blood glucose, patients ([3]; 57 patients): 2
AEs judged as moderate: syncope, patients ([3]; 57 patients): 1
number of AEs in the total study population ([3]; 57 patients, all of mild to moderate severity): 12
Adverse event: Rash (Skin and subcutaneous tissue disorders) ([3]; G1 (n = 11)): 1
All adverse events: number of patients ([3]; G1 (n = 11)): 1
Adverse event: Blood glucose increased (Investigations) ([3]; G2 (n = 17)): 1
Adverse event: Bundle branch block, right (Cardiac disorders) ([3]; G2 (n = 17)): 1
All adverse events: number of patients ([3]; G2 (n = 17)): 2
All adverse events: number of events ([3]; G3a (n = 10)): 2
All adverse events: number of patients ([3]; G3a (n = 10)): 2
Adverse event: Blood glucose increased (Investigations) ([3]; G3b (n = 13)): 1
Adverse event: Dizziness (Nervous system disorders) ([3]; G3b (n = 13)): 1
Adverse event: Syncope (Nervous system disorders) ([3]; G3b (n = 13)): 1
All adverse events: number of patients ([3]; G3b (n = 13)): 3
All adverse events: number of patients ([3]; G4 (n = 6)): 0
deaths or serious AEs ([3]; any group): no deaths or serious AEs were observed
AEs judged to be related to luseogliflozin administration ([3]; both judged to be mild): rash in the G1 group and dizziness in the G3b group
changes in laboratory parameters or vital signs ([3]; during the study, data not shown): no clinically relevant changes
number of patients with AEs in the total study population ([3]; of the 57 patients): 8
UGE0-24 change from baseline ([4]; G1, eGFR ≥90, n = 11): 88.3 ± 36.9 g/day
UGE0-24 postdose ([4]; G1, eGFR ≥90, n = 11): 111 ± 36.0 g/day
UGE0-24 change from baseline ([4]; G2, eGFR 60–89, n = 17): 69.7 ± 19.1 g/day
UGE0-24 postdose ([4]; G2, eGFR 60–89, n = 17): 82.6 ± 23.8 g/day
UGE0-24 change from baseline ([4]; G3a, eGFR 45–59, n = 9): 57.3 ± 14.9 g/day
UGE0-24 postdose ([4]; G3a, eGFR 45–59, n = 9): 64.4 ± 24.4 ^b g/day
UGE0-24 change from baseline ([4]; G3a, eGFR 45–59, n = 9, listed as Luseogliflozin): 57.3 ± 14.9 ^b g/day
UGE0-24 change from baseline ([4]; G3b, eGFR 30–44, n = 12): 35.3 ± 10.8 g/day
UGE0-24 postdose ([4]; G3b, eGFR 30–44, n = 12): 39.4 ± 12.9 ^c g/day
UGE0-24 change from baseline ([4]; G3b, eGFR 30–44, n = 12, listed as Luseogliflozin): 35.3 ± 10.8 ^c g/day
UGE0-24 change from baseline ([4]; G4, eGFR <30, n = 6): 21.8 ± 7.10 g/day
UGE0-24 postdose ([4]; G4, eGFR <30, n = 6): 23.7 ± 8.83 g/day
excreted in urine up to 72 hours after administration ([5]; G1): 4.68%
excreted in urine up to 72 hours after administration ([5]; G2): 4.15%
excreted in urine up to 72 hours after administration ([5]; G3a): 3.25%
excreted in urine up to 72 hours after administration ([5]; G3b): 2.90%
excreted in urine up to 72 hours after administration ([5]; G4): 2.15%
selectivity for SGLT2 over SGLT1 ([6]; SGLT2 versus SGLT1): 1770 fold
IC50 ([6]; read-out: half-maximal inhibitory concentration (IC50) for SGLT2): 2.26 nM

Source: article PMC6220780 (Clinical Pharmacology in Drug Development, 2018)
